Reference: ChEMBL document CHEMBL1156796, “Design, synthesis, and antihepatitis B virus activities of novel 2-pyridone derivatives” (J Med Chem, 2010)

Key:
[1] = Selectivity index, ratio of CC50 for human HepG2(2.2.15) cells to IC50 for HBV infected in human HepG2(2.2.15) cells assessed as inhibition of HBsAg; assay type: functional
How it was run: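 MTT at 5 g/L added 4 h before lysis in 10% SDS/50% DMF, pH 7.2, with OD read at 570 nm. IC50: HBsAg in day-9 supernatants measured by ELISA. SI = CC50/IC50.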

Hepatitis B virus [2] = assay: Antiviral activity against HBV infected in human HepG2(2.2.15) cells assessed as inhibition of HBsAg level after 9 days by ELISA; assay type: functional, organism-based; settings: HepG2 2.2.15, 216 h
[3] = Selectivity index, ratio of CC50 for human HepG2(2.2.15) cells to IC50 for HBV infected in human HepG2(2.2.15) cells assessed as inhibition of HBV DNA replication; assay type: functional
[4] = Cytotoxicity against human HepG2(2.2.15) cells; assay type: cell-based
[5] = Selectivity index, ratio of CC50 for human HepG2(2.2.15) cells to IC50 for HBV infected in human HepG2(2.2.15) cells assessed as inhibition of HBeAg; assay type: functional
Hepatitis B virus [6] = assay: Antiviral activity against HBV infected in human HepG2(2.2.15) cells assessed as inhibition of HBV DNA replication after 9 days by PCR; assay type: functional, organism-based
Hepatitis B virus [7] = assay: Antiviral activity against HBV infected in human HepG2(2.2.15) cells assessed as inhibition of HBeAg level after 9 days by ELISA; assay type: functional, organism-based; settings: HepG2 2.2.15, 216 h
Hepatitis B virus [8] = assay: Antiviral activity against HBV infected in human HepG2(2.2.15) cells assessed as inhibition of HBV DNA replication after 9 days by PCR relative to adefovir; assay type: functional
How it was run: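 HepG2 2.2.15 cells treated with different dosages of compound; culture supernatants collected nine days after treatment. IC50 taken as the concentration giving 50% inhibition of HBV DNA replication.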

[9] = Hepatitis B virus, HepG2 2.2.15, 216 h, read-out: IC50

Row | SMILES | IC50 (Hepatitis B virus [2]) [µM] | IC50 (Hepatitis B virus [6]; [9]) [µM] | IC50 (Hepatitis B virus [7]) [µM] | IC50 (Hepatitis B virus [6]; hepg2 2.2.15) | Ratio CC50/IC50 [1] | Ratio CC50/IC50 [3] | CC50 [4] [µM] | Ratio CC50/IC50 [5] | fold change (FC) (Hepatitis B virus [8])
1 | COc1ccc(/C(=N/Cc2ccc(F)cc2)c2ccc(=O)n(Cc3ccc(F)cc3)c2)c(O)c1 | > 86.9 | 64.5 | > 86.9 |  | <0.12 | 0.15 | 10 | <0.12 | 
2 | COc1ccc(C(=O)c2ccc(=O)n(-c3ccccc3)c2)c(O)c1 | 176 | 20 | 76 |  | 1.02 | 8.95 | 179 | 2.36 | 
3 | COc1ccc(C(=O)c2ccc(=O)n(-c3ccc([N+](=O)[O-])cc3)c2)c(O)c1 | > 109 |  | > 109 | Not Active | <1.07 |  | 177 | <1.07 | 
4 | COc1ccc(C(=O)c2ccc(=O)n(-c3ccccc3OC)c2)c(O)c1 | > 114 | 76 | 49 |  |  | >1.5 | > 114 | >2.3 | 
5 | COc1ccc(/C(=N/Cc2ccc(F)c(F)c2)c2ccc(=O)n(Cc3ccc(F)c(F)c3)c2)c(O)c1 | 496 | 97.5 | > 403 |  | 0.41 | 2.07 | 201 | <0.5 | 
6 | COc1ccc(C(=O)c2ccc(=O)n(C(C)C)c2)c(O)c1 | 846 | 170 | > 846 |  | 0.82 | 4.09 | 696 | <0.82 | 
7 | COc1ccc(C(=O)c2ccc(=O)n(-c3ccc(F)cc3)c2)c(O)c1 | > 118 | 98.3 | > 118 |  |  | >1.2 | > 118 |  | 
8 | Nc1ncnc2c1ncn2CCOCP(=O)(O)O [ADEFOVIR] | 305 | 0.517 | 286 |  | 1.77 | 1044.5 | 540 | 1.89 | 
9 | CCC/N=C(\c1ccc(=O)n(CCC)c1)c1ccc(OC)cc1O | > 122 | 33.8 | > 122 |  | <1 | 3.55 | 120 | <1 | 
10 | COc1ccc(/C(=N/Cc2ccc(C)cc2)c2ccc(=O)n(Cc3ccc(C)cc3)c2)c(O)c1 | > 118 | 21.7 | > 118 |  | <0.17 | 0.92 | 20 | <0.17 | 
11 | COc1ccc(/C(=N/C2CCCCC2)c2ccc(=O)n(C3CCCCC3)c2)c(O)c1 | 201 | 4 | 71 |  | 1.93 | 96.75 | 387 | 5.45 | 
12 | C=CCn1cc(C(=O)c2ccc(OC)cc2O)ccc1=O | 276 | 101 | 58 |  | 0.84 | 2.3 | 232 | 4 | 
13 | COc1ccc(/C(=N/C2CC2)c2ccc(=O)n(C3CC3)c2)c(O)c1 | 123 | > 462 | 10 |  | 1.33 | <0.35 | 164 | 16.4 | 
14 | COc1ccc(C(=O)c2ccc(=O)n(-c3ccc(C)cc3)c2)c(O)c1 | > 119 | 5 | 2 |  |  | >23.9 | > 119 | >59.7 | 
15 | COc1ccc(C(=O)c2ccc(=O)n(-c3ccc(C(C)=O)cc3)c2)c(O)c1 | > 110 | 11.2 | 774 |  | <1.21 | 11.88 | 133 | 0.17 | 
16 | CCOc1ccc(-n2cc(C(=O)c3ccc(OC)cc3O)ccc2=O)cc1 | > 110 | 0.206 | 55 |  |  | >532 | > 110 | >1.99 | 
17 | COc1ccc(/C(=N/C(C)C)c2ccc(=O)n(C(C)C)c2)c(O)c1 | > 122 | > 122 | 54 |  |  |  | > 122 | >2.26 | 
18 | COc1ccc(-n2cc(C(=O)c3ccc(OC)cc3O)ccc2=O)cc1 | > 114 | 5.2 | 222 |  |  | 66.54 | 346 | 1.56 | 
19 | CCCn1cc(C(=O)c2ccc(OC)cc2O)ccc1=O | > 139 | 33.3 | 46.3 |  |  | 3.93 | 131 | 2.83 | 
20 | CCCCn1cc(C(=O)c2ccc(OC)cc2O)ccc1=O | > 133 | 28.6 | > 133 |  | <0.5 | 2.34 | 67 | <0.5 | 

Further compounds by falling IC50 (Hepatitis B virus [2]), results first:

Row | IC50 (Hepatitis B virus [2]) [µM] | IC50 (Hepatitis B virus [6]; [9]) [µM] | IC50 (Hepatitis B virus [7]) [µM] | IC50 (Hepatitis B virus [6]; hepg2 2.2.15) | SMILES | Ratio CC50/IC50 [1] | Ratio CC50/IC50 [3] | CC50 [4] [µM] | Ratio CC50/IC50 [5] | fold change (FC) (Hepatitis B virus [8])
21 | 111 | 0.12 | 56 |  | CCCC/N=C(\c1ccc(=O)n(CCCC)c1)c1ccc(OC)cc1O | 0.5 | 466.67 | 56 | 1 | 4
22 | 99 | 99.6 | 0.73 |  | COc1ccc(C(=O)c2ccc(=O)n(C3CCCCC3)c2)c(O)c1 | 0.15 | 0.15 | 15 | 20.55 | 
23 | 98 | 12 | 40 |  | C=CC/N=C(\c1ccc(=O)n(CC=C)c1)c1ccc(OC)cc1O | 0.2 | 1.67 | 20 | 0.5 | 
24 | 77 | > 364 | > 97 |  | COc1ccc(C(=O)c2ccc(=O)n(/C=C/Nc3cccc4ccccc34)c2)c(O)c1 | 3.17 | <0.67 | 244 | <2.5 | 
25 | 72 | 92.6 | 30 |  | COc1ccc(/C(=N/Cc2ccccc2F)c2ccc(=O)n(Cc3ccccc3F)c2)c(O)c1 | 0.71 | 0.55 | 51 | 1.7 | 
26 | 61 | 6.2 | 1.6 |  | COc1ccc(C(=O)c2ccc(=O)n(-c3ccc(Cl)cc3)c2)c(O)c1 | 2.69 | 26.45 | 164 | 102.5 | 
27 | 46 | 20 | 39 |  | CCCCCn1cc(C(=O)c2ccc(OC)cc2O)ccc1=O | 1.72 | 3.95 | 79 | 2.03 | 
28 | 40 | 31.5 | 4.4 |  | COc1ccc(/C(=N/Cc2ccccc2)c2ccc(=O)n(Cc3ccccc3)c2)c(O)c1 | 2.55 | 3.24 | 102 | 23.18 | 
29 | 36 | 1 | 2 |  | COc1ccc(C/N=C(\c2ccc(=O)n(Cc3ccc(OC)cc3)c2)c2ccc(OC)cc2O)cc1 | 0.89 | 32 | 32 | 16 | 
30 | 29 | 0.8 | 0.3 |  | COc1ccc(C(=O)c2ccc(=O)n(-c3cccc(C)c3)c2)c(O)c1 | 5.48 | 198.75 | 159 | 530 | 
31 | 29 | 30 | 5 |  | CCCCC/N=C(\c1ccc(=O)n(CCCCC)c1)c1ccc(OC)cc1O | 3.38 | 3.27 | 98 | 19.6 | 
32 | 18 | 11 | 0.1 |  | COc1ccc(C(=O)c2ccc(=O)n(-c3ccccc3C)c2)c(O)c1 | >6.63 | >10.85 | > 119 | >1194 | 
33 | 13 | 3 | 40 |  | COc1ccc(/C(=N/Cc2ccc(F)cc2F)c2ccc(=O)n(Cc3ccc(F)cc3F)c2)c(O)c1 | 0.77 | 3.33 | 10 | 0.25 | 
34 | 13 | 2.1 | 0.5 |  | COc1ccc(/C(=N/Cc2cccc(F)c2)c2ccc(=O)n(Cc3cccc(F)c3)c2)c(O)c1 | 0.62 | 3.81 | 8 | 16 | 
35 | 13 | 0.5 | 38 |  | COc1ccc(C(=O)c2ccc(=O)n(-c3cc(C)ccc3C)c2)c(O)c1 | 0.04 | 1 | 0.5 | 0.01 | 
